High-throughput results (PubChem BioAssay)
TRPC6 act = activates the mouse TRPC6 cation channel; actives 0.13% (n = 310,000); B-score at 10 µM; HEK293-TRPC6 membrane potential dye fluorescence; hits give high values; Q61143;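 active = B-score of the integrated fluorescence ratio above library mean plus 3 SD, and starting fluorescence ratio within library mean plus 5 SD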;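 also: higher score means more depolarization so channel activation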
Target sequence (Q61143 whole entry, looked up): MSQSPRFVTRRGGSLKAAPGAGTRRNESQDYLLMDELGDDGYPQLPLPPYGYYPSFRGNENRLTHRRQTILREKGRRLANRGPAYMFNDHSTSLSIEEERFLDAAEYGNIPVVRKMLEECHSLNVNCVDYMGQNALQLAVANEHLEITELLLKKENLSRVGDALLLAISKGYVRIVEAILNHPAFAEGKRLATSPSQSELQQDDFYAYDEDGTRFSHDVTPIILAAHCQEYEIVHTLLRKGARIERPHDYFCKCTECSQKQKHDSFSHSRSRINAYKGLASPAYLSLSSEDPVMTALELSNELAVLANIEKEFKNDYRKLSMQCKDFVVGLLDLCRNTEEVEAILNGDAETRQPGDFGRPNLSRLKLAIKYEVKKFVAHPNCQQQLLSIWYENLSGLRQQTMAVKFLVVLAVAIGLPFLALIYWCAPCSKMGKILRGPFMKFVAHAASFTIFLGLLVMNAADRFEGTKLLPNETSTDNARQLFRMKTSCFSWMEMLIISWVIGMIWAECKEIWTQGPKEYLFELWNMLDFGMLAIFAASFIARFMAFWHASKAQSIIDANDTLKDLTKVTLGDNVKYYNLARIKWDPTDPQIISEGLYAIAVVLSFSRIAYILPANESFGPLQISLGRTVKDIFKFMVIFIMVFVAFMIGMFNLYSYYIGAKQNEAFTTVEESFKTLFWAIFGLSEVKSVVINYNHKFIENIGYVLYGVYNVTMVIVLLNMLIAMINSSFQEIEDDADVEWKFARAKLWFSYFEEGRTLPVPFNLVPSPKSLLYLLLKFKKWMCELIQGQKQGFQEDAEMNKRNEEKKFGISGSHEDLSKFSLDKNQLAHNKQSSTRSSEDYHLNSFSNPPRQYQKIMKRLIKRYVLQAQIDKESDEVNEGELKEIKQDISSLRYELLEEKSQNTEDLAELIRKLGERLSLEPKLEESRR
TRPC6 inhibitor = mouse TRPC6 channel inhibition; Q61143; HEK293-TRPC6, membrane potential dye, ACh-evoked depolarization; hits give low values; B-score at 10 µM; actives 1.1% (n = 310,000); AID 2553;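 active = B-score under library mean minus 3 SD, initial fluorescence not abnormally high, positive integrated signal ratio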;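 also: B-score derived from integrated fluorescence ratio over the kinetic read; more negative B-score means stronger inhibition of depolarization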
TRPC4 agonist = activators of mouse TRPC4 channel; HEK293 TRPC4beta/mu-opioid, Fluo4 calcium fluorescence; hits give high values; B-score at 10 µM; actives 0.49% (n = 310,000);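 active = B-score above 5 SD of library B-scores, and initial fluorescence ratio not above library mean plus 5 SD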;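 also: positive B-score marks a calcium rise read as TRPC4 activation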
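System – HEK293 cells stably co-expressing mouse TRPC4beta and mu-opioid receptor · Signal – Fluo4 calcium-sensitive dye fluorescence, kinetic, 1 Hz baseline · Benchmarks – buffer (low) and maximal DAMGO (high) · Read-out – B score of integrated fluorescence ratio per well · Incubation – dye loading 45 min room temperature, 110 s kinetic read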
TRPC4 PAM = allosteric potentiators of mouse TRPC4 channel | actives 0.42% (n = 310,000) | B-score at 10 µM | Q9QUQ5 | AID 2227 | HEK293 TRPC4beta/mu-opioid, DAMGO EC20, Fluo-4 Ca2+ flux; hits give high values;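 active = B-score of calcium response area above 5 SD of library B-scores, with initial fluorescence ratio within 5 SD of library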;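 also: B-score of integrated fluorescence ratio over time as area under calcium response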
TRPC4 inh = TRPC4 (mouse) channel inhibition. HEK293 TRPC4beta/mu-opioid, DAMGO-evoked Fluo4 calcium flux; hits give low values. B-score at 10 µM. actives 0.39% (n = 300,000). AID 2247;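 active = B-score over 3 SD under the library average, no early fluorescence shift, positive overall ratio signal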
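System: stable TRPC4beta/mu-opioid receptor HEK293 cells; Dosing: single-point compound dosing; Measured by: Fluo4 Ca2+ flux fluorescence; Read-out basis: per-well B score of integrated baseline-normalized Fluo4 ratio.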
HEK293 TRPC6 ctr = checks TRPC6 modulator effects in parental HEK293 cells; shares compounds with TRPC6 inhibitor; membrane potential dye fluorescence; membrane potential signal change, % at 10 µM; actives 51% (n = 2,400); AID 488924;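 active = membrane potential signal moves up or down beyond 5 SD from buffer-only wells, on both duplicate plates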
HEK293 MPD ctr 2 = second check of TRPC6 modulator effects in parental HEK293 cells; shares compounds with TRPC6 inhibitor; membrane potential dye fluorescence; after compound, maximal acetylcholine stimulation; inhibition, % at 10 µM; actives 14% (n = 2,400);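 active = membrane potential signal drops by more than 5 SD from the mean control signal, in both duplicate plates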;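 also: plate controls were acetylcholine ECmax control wells for no effect and buffer only wells for full effect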
TRPC4/MOR mod = mouse TRPC4 off-target activity of TRPC6 modulators; HEK293 TRPC4/mu-opioid, membrane potential fluorescence; AID 488927; percent change from control (negative = decrease, positive = increase), % at 10 µM; actives 69% (n = 2,400); shares compounds with TRPC6 inhibitor;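 active = membrane potential signal moved up or down beyond 5 SD of buffer control wells, in both duplicate plates, actives on both sides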;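 also: plate controls were assay buffer wells for no effect and DAMGO maximal-effect wells for full effect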
TRPC4 ctr inh 2 = second check of whether TRPC6 modulators also affect mouse TRPC4; shares compounds with TRPC6 inhibitor; actives 55% (n = 2,400); HEK293 TRPC4/mu-opioid, membrane potential dye fluorescence; stimulated with maximal-effect DAMGO; inhibition, % at 10 µM;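 active = drop in membrane potential signal beyond 5 SD of the control wells in both duplicate plates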;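 also: TRPC4 counter screen for TRPC6 hits run under conditions tuned for TRPC6 not TRPC4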
TRPC6 block conf = mouse TRPC6 inhibitor confirmation; shares compounds with TRPC6 inhibitor; HEK293-TRPC6, membrane potential dye, ACh-evoked depolarization; inhibition, % at 10 µM; actives 43% (n = 3,300); AID 488960;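 active = fluorescence ratio falls more than 5 SD below the full-stimulation control mean, in both duplicate runs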;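 also: integrated fluorescence ratio of peak minus minimum over baseline after agonist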
TRPC6 act confirm = confirmation of mouse TRPC6 activators; shares compounds with TRPC6 inhibitor; HEK293-TRPC6 membrane potential dye fluorescence, FDSS; activation, % at 10 µM; actives 11% (n = 2,800); AID 488961;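 active = ratio signal rise beyond 5 SD above unstimulated control wells' mean, seen in both duplicate runs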;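 also: plate controls were buffer EC0 wells for no effect and acetylcholine ECmax response for full effect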
* hit, by the source's call. Rows were chosen to be rich in hits. Some 2.3% of all compounds tested hit in one or more screens of this group.

Screening CCOCCCNS(=O)(=O)c1cc(Br)cc2c1N(C(=O)C1CC1)CC2 returned TRPC6 act inactive, TRPC6 inhibitor inactive, TRPC4 agonist inactive, TRPC4 PAM inactive and TRPC4 inh inactive.
Screening COc1cc(NC(=O)CSCC(=O)Nc2cc(OC)cc(OC)c2)cc(OC)c1 returned TRPC6 act inactive, TRPC6 inhibitor inactive, TRPC4 agonist inactive, TRPC4 PAM inactive and TRPC4 inh inactive.
NCC(O)COCCC12CC3CC(CC(C3)C1)C2 (stereo unspecified) was read as TRPC6 act inactive, TRPC6 inhibitor inactive, TRPC4 agonist inactive, TRPC4 PAM inactive and TRPC4 inh inactive.
For CCOc1ccc(OCCOC(=O)CN2C(=O)NC3(CCCC3)C2=O)cc1 the results were TRPC6 act inactive, TRPC6 inhibitor inactive, TRPC4 agonist inactive, TRPC4 PAM inactive and TRPC4 inh inactive.
Screening Cc1cc(C(C)(C)C)oc1C(=O)OCC(=O)NC1CCCCC1 returned TRPC6 act inactive, TRPC6 inhibitor -5.3*, TRPC4 agonist inactive, TRPC4 PAM inactive, TRPC4 inh inactive, HEK293 TRPC6 ctr inactive, HEK293 MPD ctr 2 inactive, TRPC4/MOR mod 26%*, TRPC4 ctr inh 2 inactive and TRPC6 block conf 53%*.
Screening COc1ccc(C2CC(=O)c3cnc(N4CCc5ccccc54)nc3C2)cc1OC (stereo unspecified) returned TRPC6 act inactive, TRPC6 inhibitor inactive, TRPC4 agonist inactive, TRPC4 PAM inactive and TRPC4 inh inactive.
NCCSc1c(-c2ccccc2)[nH]c2ccccc12 was read as TRPC6 act inactive, TRPC6 inhibitor -5.3*, TRPC4 agonist inactive, TRPC4 PAM inactive, TRPC4 inh inactive, HEK293 TRPC6 ctr inactive, HEK293 MPD ctr 2 inactive, TRPC4/MOR mod inactive, TRPC4 ctr inh 2 57%*, TRPC6 block conf 52%* and TRPC6 act confirm inactive.
COc1ccc(CNC(=O)C2CCCN(C(=O)Nc3ccc(OC)cc3)C2)cc1 (stereo unspecified) was read as TRPC6 act inactive, TRPC6 inhibitor inactive, TRPC4 agonist inactive, TRPC4 PAM inactive and TRPC4 inh inactive.
Cc1cc(C)nc(/N=C(\N)Nc2cc([N+](=O)[O-])ccc2C)n1 was read as TRPC6 act inactive, TRPC6 inhibitor -7.1*, TRPC4 agonist inactive, TRPC4 PAM inactive, TRPC4 inh inactive, HEK293 TRPC6 ctr -166%*, HEK293 MPD ctr 2 inactive, TRPC4/MOR mod -28%*, TRPC4 ctr inh 2 48%*, TRPC6 block conf 58%* and TRPC6 act confirm inactive.
Screening CC(C)(C)NCCOCCOc1ccccc1-c1ccccc1 returned TRPC6 act inactive, TRPC6 inhibitor inactive, TRPC4 agonist inactive, TRPC4 PAM inactive and TRPC4 inh inactive.
CCCCN(C)CCNC(=O)c1cc2cc3ccc(OC)cc3nc2o1 was read as TRPC6 act inactive, TRPC6 inhibitor inactive, TRPC4 agonist inactive, TRPC4 PAM 12* and TRPC4 inh inactive.
